From ChEMBL document CHEMBL1811821, “Cystic fibrosis: a new target for 4-Imidazo[2,1-b]thiazole-1,4-dihydropyridines” (J Med Chem, 2011)
Activity calls are given as the source filed them. The calls are words filed in the database; no cut-off is given here.

Assays:
[1] = system: Cystic fibrosis transmembrane conductance regulator (Homo sapiens), P13569 [F508del]; test: Activity at CFTR F508 deletion mutant expressed in forskolin-stimulated FRT cells assessed as maximal increase in iodine influx measured as YFP quenching rate at 0.2 uM after 24 hrs by fluorescence assay; type: cell-based
Outline: (§1)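 ΔF508-CFTR and halide-sensitive YFP coexpressed in FRT cells, held at 27 °C for 24 h for rescue, then stimulated 30–40 min with 20 μM forskolin with or without compound at 0.2, 2 and 20 μM. Fluorescence read before and after I– addition (100 mM final). Normalized decay fitted exponentially for maximal quenching rate; dose–response fitted with Hill equation for potency and maximal effect. Three independent determinations.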

[2] = Negative ionotropic activity against potassium-induced contraction in guinea pig left atrium assessed as […] at 10^-7 M relative to control; type: functional; details: Cavia porcellus, Cardiac atrium
Outline: (§2)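 Isolated guinea pig left atrium paced at 1 Hz. Drugs added cumulatively. Negative inotropic effect expressed as percent change from control, n = 5–6. […] Student's t-test against control at each concentration, P < 0.05. Mean ± SEM.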

[3] = Negative ionotropic activity in potassium depolarized guinea pig longitudinal smooth muscle assessed as inhibition of calcium-induced contraction; type: functional, Cavia porcellus
Aorta [4] = test: Vasorelaxant activity in potassium depolarized guinea pig aortic strip assessed as inhibition of calcium-induced contraction at 10^-4 M; type: functional; details: Cavia porcellus
Outline: (§3)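 Guinea pig aortic strips depolarized with 80 mM K+, with cumulative drug addition. Relaxation given as mean ± SEM. […] Student's t-test against control, P < 0.05.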

[5] = Negative chronotropic activity against potassium-induced contraction in guinea pig right atrium assessed as decrease atrial rate at 5 X 10^-6 M relative to control; type: functional; details: Cavia porcellus, Cardiac atrium
Outline: (§4)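 Spontaneously beating isolated guinea pig right atrium, pretreatment rate 165–190 beats/min. Drugs added cumulatively. Decrease in atrial rate expressed as percent change from control, n = 7–8. […] Control versus treated tested at each concentration by Student's t-test, P < 0.05. Mean ± SEM.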

[6] = Binding affinity to CFTR F508 deletion mutant expressed in forskolin-stimulated FRT cells assessed as increase in iodine influx measured as YFP quenching rate after 24 hrs by fluorescence assay; type: cell-based; outline: as §1
[7] = Bronchodilatory activity in guinea pig trachea assessed as inhibition of carbachol-induced contraction; type: functional, tissue-based, Cavia porcellus
[8] = Negative ionotropic activity against potassium-induced contraction in guinea pig left atrium assessed as decrease in developed tension; details: Cavia porcellus, Cardiac atrium
[9] = system: Cystic fibrosis transmembrane conductance regulator (Homo sapiens), P13569 [F508del]; test: Activity at CFTR F508 deletion mutant expressed in forskolin-stimulated FRT cells assessed as maximal increase in iodine influx measured as YFP quenching rate after 24 hrs by fluorescence assay; type: cell-based; outline: as §1
Aorta [10] = test: Vasorelaxant activity in potassium depolarized guinea pig aortic strip assessed as inhibition of calcium-induced contraction at 10^-6 M; type: functional; details: Cavia porcellus; outline: as §3
[11] = Negative ionotropic activity against potassium-induced contraction in guinea pig left atrium assessed as […] at 10^-4 M relative to control; type: functional; details: Cavia porcellus, Cardiac atrium; outline: as §2
[12] = Negative chronotropic activity against potassium-induced contraction in guinea pig right atrium assessed as decrease atrial rate; type: functional, tissue-based; details: Cavia porcellus, Cardiac atrium; outline: as §4
[13] = Negative chronotropic activity against potassium-induced contraction in guinea pig right atrium assessed as decrease atrial rate at 10^-4 M relative to control; type: functional; details: Cavia porcellus, Cardiac atrium; outline: as §4
[14] = Bronchodilatory activity in guinea pig trachea assessed as inhibition of carbachol-induced contraction at 10^-5 M; type: functional; details: Cavia porcellus
Cavia porcellus [15] = species on record: Cavia porcellus; test: Negative ionotropic activity in potassium depolarized guinea pig longitudinal smooth muscle assessed as inhibition of calcium-induced contraction at 5 X 10^-8 M; type: functional
[16] = Negative ionotropic activity against potassium-induced contraction in guinea pig left atrium assessed as […] at 10^-6 M relative to control; type: functional; details: Cavia porcellus, Cardiac atrium; outline: as §2
Aorta [17] = test: Vasorelaxant activity in potassium depolarized guinea pig aortic strip assessed as inhibition of calcium-induced contraction at 10^-5 M; type: functional; details: Cavia porcellus; outline: as §3
Cavia porcellus [18] = species on record: Cavia porcellus; test: Negative ionotropic activity in potassium depolarized guinea pig longitudinal smooth muscle assessed as inhibition of calcium-induced contraction at 10^-5 M; type: functional
[19] = Negative chronotropic activity against potassium-induced contraction in guinea pig right atrium assessed as decrease atrial rate at 10^-5 M relative to control; type: functional; details: Cavia porcellus, Cardiac atrium; outline: as §4
Cavia porcellus [20] = species on record: Cavia porcellus; test: Negative ionotropic activity in potassium depolarized guinea pig longitudinal smooth muscle assessed as inhibition of calcium-induced contraction at 10^-6 M; type: functional
[21] = system: Cystic fibrosis transmembrane conductance regulator (Homo sapiens), P13569 [F508del]; test: Activity at CFTR F508 deletion mutant expressed in forskolin-stimulated FRT cells assessed as maximal increase in iodine influx measured as YFP quenching rate up to 20 uM after 24 hrs by fluorescence assay; type: cell-based; outline: as §1
[22] = Negative ionotropic activity against potassium-induced contraction in guinea pig left atrium assessed as […] at 10^-5 M relative to control; type: functional; details: Cavia porcellus, Cardiac atrium; outline: as §2
[23] = Bronchodilatory activity in guinea pig trachea assessed as inhibition of carbachol-induced contraction at 10^-4 M; type: functional; details: Cavia porcellus
[24] = Ratio EC50 for nifedipine to compound for negative […] activity against potassium-induced contraction in left atrium of guinea pig; type: functional, Cavia porcellus, Cardiac atrium
[25] = Bronchodilatory activity in guinea pig trachea assessed as inhibition of carbachol-induced contraction at 10^-7 M; type: functional; details: Cavia porcellus
Cavia porcellus [26] = species on record: Cavia porcellus; test: Negative ionotropic activity in potassium depolarized guinea pig longitudinal smooth muscle assessed as inhibition of calcium-induced contraction at 5 X 10^-5 M; type: functional
[27] = Ratio EC50 for negative chronotropic activity against potassium-induced contraction in guinea pig right atrium to EC50 for negative […] activity against potassium-induced contraction in guinea pig left atrium; type: functional, Cavia porcellus, Cardiac atrium

Cystic fibrosis transmembrane conductance regulator (Homo sapiens), P13569 [F508del], sequence (P13569 as listed by the source): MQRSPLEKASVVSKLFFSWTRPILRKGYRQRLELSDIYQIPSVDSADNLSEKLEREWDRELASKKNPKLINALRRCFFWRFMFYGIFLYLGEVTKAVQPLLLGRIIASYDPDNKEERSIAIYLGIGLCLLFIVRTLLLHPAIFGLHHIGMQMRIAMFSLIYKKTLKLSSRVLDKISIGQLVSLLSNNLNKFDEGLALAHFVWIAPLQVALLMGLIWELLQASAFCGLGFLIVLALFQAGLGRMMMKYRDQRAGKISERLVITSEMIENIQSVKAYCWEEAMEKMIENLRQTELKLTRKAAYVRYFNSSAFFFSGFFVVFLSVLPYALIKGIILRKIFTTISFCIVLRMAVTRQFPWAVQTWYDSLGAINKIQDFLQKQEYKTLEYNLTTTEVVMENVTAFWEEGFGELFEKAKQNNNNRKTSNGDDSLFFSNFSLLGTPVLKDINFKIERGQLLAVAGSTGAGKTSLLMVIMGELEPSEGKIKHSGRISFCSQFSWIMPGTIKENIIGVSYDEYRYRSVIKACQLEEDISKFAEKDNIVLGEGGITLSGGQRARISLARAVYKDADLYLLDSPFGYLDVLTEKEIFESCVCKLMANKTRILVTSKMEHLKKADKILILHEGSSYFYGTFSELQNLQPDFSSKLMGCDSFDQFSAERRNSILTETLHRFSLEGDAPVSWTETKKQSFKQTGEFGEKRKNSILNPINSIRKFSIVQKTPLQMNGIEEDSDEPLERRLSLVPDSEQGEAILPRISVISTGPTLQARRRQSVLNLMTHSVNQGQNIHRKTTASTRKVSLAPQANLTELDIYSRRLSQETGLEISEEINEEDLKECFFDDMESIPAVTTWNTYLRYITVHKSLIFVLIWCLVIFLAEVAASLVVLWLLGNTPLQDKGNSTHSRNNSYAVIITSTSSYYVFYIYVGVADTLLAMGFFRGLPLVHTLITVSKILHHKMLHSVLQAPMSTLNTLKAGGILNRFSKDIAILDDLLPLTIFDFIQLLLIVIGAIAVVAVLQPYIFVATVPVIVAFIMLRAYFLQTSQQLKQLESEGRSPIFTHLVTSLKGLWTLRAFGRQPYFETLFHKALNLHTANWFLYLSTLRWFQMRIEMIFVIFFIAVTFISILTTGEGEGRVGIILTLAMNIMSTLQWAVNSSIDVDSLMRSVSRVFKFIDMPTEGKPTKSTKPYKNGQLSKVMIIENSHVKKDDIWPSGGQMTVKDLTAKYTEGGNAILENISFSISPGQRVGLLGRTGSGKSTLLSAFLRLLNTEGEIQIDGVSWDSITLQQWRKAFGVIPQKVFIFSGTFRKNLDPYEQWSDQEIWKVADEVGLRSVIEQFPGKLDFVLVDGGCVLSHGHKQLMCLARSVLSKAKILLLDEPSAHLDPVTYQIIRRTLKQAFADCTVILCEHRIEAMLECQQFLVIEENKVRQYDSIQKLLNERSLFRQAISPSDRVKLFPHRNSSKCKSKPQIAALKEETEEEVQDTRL

| Structure (SMILES) | Activity [1] | IC50 [3] [nM] | Kd [6] [µM] | Emax [9] [ms-1] | Activity [21] | other results |
| --- | --- | --- | --- | --- | --- | --- |
| CCOC(=O)C1=C(C)NC(C)=C(C(=O)OCC)C1c1c(Cl)nc2sc(C)cn12 | inactive | 57 | 8.4 | 60 | – | inhibition at 0.1 µM [2]: 56%; inhibition at 100 µM (Aorta [4]): 8%; inhibition at 5 µM [5]: 36%; IC50 [7]: 2340 nM; EC50 [8]: 31 nM |
| C=CCOC(=O)C1=C(C)NC(C)=C(C(=O)OCC=C)C1c1c(-c2ccc(OC(F)(F)F)cc2)nc2sccn12 | inactive | 5.3 | 4.8 | 60 | – | inhibition at 1 µM (Aorta [10]): 31%; inhibition at 100 µM [11]: 88%; EC50 [12]: 1970 nM; inhibition at 100 µM [13]: 77%; inhibition at 10 µM [14]: 38%; EC50 [8]: 730 nM; inhibition (Cavia porcellus [15]): 90% |
| COC(=O)C1=C(C)NC(C)=C(C(=O)OC)C1c1c(-c2cccc(OC)c2)nc2sccn12 | inactive | – | 34.2 | 60 | – | – |
| CCOC(=O)C1=C(C)NC(C)=C(C(=O)OCC)C1c1cccc(Oc2ccccc2)c1 | – | 230 | 0.37 | 62 | – | inhibition at 1 µM [16]: 80%; inhibition at 10 µM (Aorta [17]): 17%; inhibition at 5 µM [5]: 38%; inhibition at 10 µM [14]: 30%; EC50 [8]: 29 nM; inhibition (Cavia porcellus [18]): 83% |
| CCOC(=O)C1=C(C)NC(C)=C(C(=O)OCC)C1c1c(-c2ccc(Cl)c(Cl)c2Cl)nc2sccn12 | inactive | 38 | 3.2 | 46 | – | inhibition at 1 µM [16]: 90%; EC50 [12]: 610 nM; inhibition at 100 µM (Aorta [4]): 17%; inhibition at 10 µM [14]: 40%; inhibition at 10 µM [19]: 92%; EC50 [8]: 430 nM; inhibition (Cavia porcellus [20]): 77% |
| COC(=O)C1=C(C)NC(C)=C(C(=O)OC)C1c1c(-c2ccccc2OC)nc2sccn12 | inactive | 860 | – | – | inactive | – |
| COC(=O)C1=C(C)NC(C)=C(C(=O)OC)C1c1c(Cl)nc2sc(C)cn12 | inactive | – | – | – | inactive | – |
| CCOC(=O)C1=C(C)NC(C)=C(C(=O)OCC)C1c1c(-c2ccccc2)nc2sc(C)cn12 | inactive | 250 | 14.8 | 60 | – | inhibition at 10 µM (Aorta [17]): 5%; EC50 [12]: 7150 nM; inhibition at 10 µM [19]: 84%; inhibition at 10 µM [22]: 44%; inhibition (Cavia porcellus [20]): 83% |
| COC(=O)C1=C(C)NC(C)=C(C(=O)OC)C1c1c(-c2c(OC)ccc(OC)c2[N+](=O)[O-])nc2sccn12 | inactive | – | – | – | inactive | – |
| COC(=O)C1=C(C)NC(C)=C(C(=O)OC)C1c1c(Cl)nc2sc(Cl)cn12 | inactive | 680 | 6.8 | 60 | – | inhibition at 100 µM [23]: 87%; Ratio EC50 [24]: 2.6; IC50 [7]: 3660 nM; inhibition (Cavia porcellus [20]): 60% |
| COC(=O)C1=C(C)NC(C)=C(C(=O)OC)C1c1c(C(F)(F)F)nc2sc(C)cn12 | inactive | 95 | 12 | 60 | – | IC50 [7]: 31 nM; inhibition (Cavia porcellus [20]): 92%; inhibition at 0.1 µM [25]: 64% |
| COC(=O)C1=C(C)NC(C)=C(C(=O)OC)C1c1c(-c2cc(OC)ccc2OC)nc2sc(Cl)cn12 | inactive | 1140 | – | – | inactive | inhibition (Cavia porcellus [26]): 91% |
| COC(=O)C1=C(C)NC(C)=C(C(=O)OC)C1c1c(-c2cc(OC)c(OC)cc2[N+](=O)[O-])nc2sccn12 | inactive | 11400 | – | – | inactive | inhibition (Cavia porcellus [26]): 86%; Ratio EC50 [27]: 9 |
| COC(=O)C1=C(C)NC(C)=C(C(=O)OC)C1c1c(-c2cc(OC)c(OC)c(OC)c2)nc2sc(Cl)cn12 | inactive | – | – | – | inactive | – |
